Only some compounds are listed: those with a hit (about 3.8% of all), similar ones and a draw of the others.
Kir21 inh: Kir2.1 (mouse) channel inhibition | hit rate 0.85% among 310,000 | P35561 | B-score at 10 µM | HEK293-Kir2.1, FluxOR thallium flux fluorescence; stronger effect = lower value;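 active means fluorescence ratio B-score at or below minus 3 SD of library scores, with starting-brightness B-score within 2 SD, cut at about -4.2 in these data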;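 further: channel flux triggered by added potassium and thallium sulfate stimulus; B-score of peak minus minimum fluorescence over baseline after thallium stimulus; more negative B-score means stronger Kir2.1 block with less thallium influx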
KCNK9 inh: human KCNK9 channel inhibition. Q9NPC2. HEK293 KCNK9, FluxOR thallium flux fluorescence; stronger effect = lower value. B-score at 10 µM. hit rate 1.2% among 310,000. AID 488922;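 active means ratio B-score over 3 SD below the library mean, with starting fluorescence within 5 SD of its mean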;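 further: negative B-score means less thallium flux so channel inhibition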
Target sequence (Q9NPC2 whole entry, looked up): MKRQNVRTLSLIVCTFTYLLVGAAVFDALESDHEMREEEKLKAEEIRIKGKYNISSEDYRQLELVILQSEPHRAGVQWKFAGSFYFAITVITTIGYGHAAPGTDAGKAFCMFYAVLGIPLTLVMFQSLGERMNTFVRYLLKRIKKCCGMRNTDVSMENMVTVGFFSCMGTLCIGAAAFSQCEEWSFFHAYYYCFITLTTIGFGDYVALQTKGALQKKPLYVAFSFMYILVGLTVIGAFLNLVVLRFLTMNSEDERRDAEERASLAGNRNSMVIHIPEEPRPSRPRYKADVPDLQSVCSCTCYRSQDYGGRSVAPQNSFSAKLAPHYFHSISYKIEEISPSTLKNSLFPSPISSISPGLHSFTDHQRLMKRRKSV
KCNQ1 pot: human KCNQ1 channel potentiation or activation; B-score at 10 µM; CHO-K1 KCNQ1, thallium flux FluxOR fluorescence; stronger effect = higher value; AID 2648; hit rate 0.35% among 310,000; P51787;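 active means fluorescence ratio B-score, a plate-corrected score, at least three library SD, with initial intensity B-score within 5 SD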
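Assay system: stable KCNQ1 CHO-K1 line; medium: assay buffer, equal DMSO in all wells; timing: 90 min dye loading and 20 min compound exposure, both at room temperature; technique: kinetic FluxOR thallium fluorescence, 10-s 1-Hz baseline, 110-s post-stimulus read; read-out basis: B score of baseline-normalized fluorescence ratio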
hERG rescue: compounds protecting human hERG from proarrhythmic drug block | hit rate 0.51% among 310,000 | AID 1511 | activation (rescue from dofetilide block), less the hit threshold, % at 10 µM | CHO-hERG, FluxOR thallium flux, dofetilide IC70 present | Q12809;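 active means activation above the mean of controls blocked by dofetilide plus 5 SD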;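 further: thallium influx through hERG after potassium depolarization seen as dye fluorescence rise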
KCNK3 inh: human KCNK3 channel inhibition, primary screen; O14649; CHO-KCNK3 thallium flux, FluxOR fluorescence; stronger effect = lower value; B-score at 10 µM; hit rate 0.84% among 340,000;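 active means B-score under library mean minus 4 SD, starting fluorescence ratio at most library mean plus 5 SD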;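 further: more negative B-score means stronger inhibition of thallium flux through KCNK3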
KCNQ1 block: human KCNQ1 channel inhibition | P51787 | CHO-K1 KCNQ1, FluxOR thallium flux fluorescence; stronger effect = higher value | B-score at 10 µM | hit rate 1.3% among 310,000 | AID 2642;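 active means compounds whose thallium flux B-score, printed positive for inhibition, exceeds three library SD while starting fluorescence stays within three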;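 further: channel opened by potassium depolarization with thallium stimulus after 20 min compound exposure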
KCNK9 block conf: confirmation of human KCNK9 potassium channel inhibitors; AID 492992; HEK293 KCNK9 cells, FluxOR thallium flux fluorescence; shares compounds with KCNK9 inh; hit rate 43% among 4,900; inhibition, % at 10 µM;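 active means thallium signal inhibited by more than 5 SD of the compound-free buffer control wells, on both duplicate plates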;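 further: 0% = assay buffer control wells without compound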
Kir21 sel: mouse Kir2.1 off-target activity of KCNK9 modulators; shares compounds with KCNK9 inh; AID 492993; Kir2.1 cells, FluxOR thallium flux fluorescence; inhibition, % at 10 µM; hit rate 4% among 4,900;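 active means thallium signal drop more than 5 SD beyond the mean of the no-compound control wells, seen in both duplicate plates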;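 further: signal is fluorescence rise after thallium addition divided by baseline fluorescence; plate controls were assay buffer only for no effect and full block by chlorpromazine control for full effect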
KCNK9 uninduced: second counter-screen for KCNK9 modulators: effect in non-induced cells | shares compounds with KCNK9 inh | non-induced KCNK9-HEK293, FluxOR thallium flux | inhibition, % at 10 µM | hit rate 40% among 4,900;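 active means thallium signal drop beyond 5 SD of the untreated control mean, on both duplicate plates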;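 further: plate controls were buffer only IC0 wells for no effect and SID17386958 at its maximal inhibitory level for full effect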
The depositor's hits bear a star.

COc1ccc(Br)cc1CNC(=O)C1CCN(S(=O)(=O)N2CCCCC2)CC1 was read as Kir21 inh -0.7, KCNK9 inh inactive, KCNQ1 pot inactive, hERG rescue -5, KCNK3 inh inactive and KCNQ1 block inactive.
Screening COc1ccc(CCNc2oc(Cc3cccc4ccccc34)nc2C#N)cc1OC returned Kir21 inh -2.5, KCNK9 inh -8.2*, KCNQ1 pot inactive, hERG rescue -2, KCNK3 inh inactive, KCNQ1 block inactive, KCNK9 block conf 40%*, Kir21 sel 37%* and KCNK9 uninduced 27%*.
`Cc1nc(CN(C)C(=O)c2cc(COc3c(F)cccc3F)on2)cs1` gave Kir21 inh -0.23, KCNK9 inh inactive, KCNQ1 pot inactive, hERG rescue -20, KCNK3 inh inactive and KCNQ1 block inactive.
`CCCCn1c(N)c(N(CCOC)C(=O)C2CC(=O)N(c3ccc(CC)cc3)C2)c(=O)[nH]c1=O` (stereo not given) gave KCNK3 inh inactive.
`COc1cc2[nH]c(Cl)c([N+](=O)[O-])c2cc1OC` gave Kir21 inh -0.07, KCNK9 inh inactive, KCNQ1 pot inactive, hERG rescue -18, KCNK3 inh inactive and KCNQ1 block inactive.
For Cc1cc(C)cc(NC(=O)c2cccn2-c2ncc(C(F)(F)F)cc2Cl)c1 the results were Kir21 inh 0.04, KCNK9 inh inactive, KCNQ1 pot inactive, hERG rescue -8, KCNK3 inh inactive, KCNQ1 block inactive, KCNK9 block conf inactive, Kir21 sel inactive and KCNK9 uninduced inactive.
Screening O=C(COc1ccccc1)Nc1nnc(-c2ccc3c(c2)CCCC3)o1 returned Kir21 inh -2.1, KCNK9 inh inactive, KCNQ1 pot inactive, hERG rescue -17, KCNK3 inh inactive and KCNQ1 block inactive.
O=C(c1ccco1)N1CCN(Cc2cc(=O)c(OCc3ccccc3F)co2)CC1 was read as Kir21 inh -0.5, KCNK9 inh inactive, KCNQ1 pot inactive, hERG rescue -7, KCNK3 inh inactive and KCNQ1 block inactive.
COc1ccc(CCNC(=O)CCCNC(=O)Cn2cnc3sc(C)c(C)c3c2=O)cc1OC was read as Kir21 inh -0.68, KCNK9 inh inactive, KCNQ1 pot inactive, hERG rescue -12, KCNK3 inh inactive and KCNQ1 block inactive.
For Cc1ccc(SCC(=O)N(Cc2nc(-c3ccccc3)no2)C(C)C)cc1 the results were Kir21 inh 0.01, KCNK9 inh inactive, KCNQ1 pot inactive, hERG rescue -9, KCNK3 inh inactive, KCNQ1 block inactive, KCNK9 block conf inactive, Kir21 sel inactive and KCNK9 uninduced 28%*.
`CC(CC(C)C(=O)Nc1ccccc1C(C)(C)C)C(=O)O` (stereo not given) gave Kir21 inh -0.48, KCNK9 inh inactive, KCNQ1 pot inactive, hERG rescue -8, KCNK3 inh inactive and KCNQ1 block inactive.
Screening O=C(CN1C(=O)NC2(CCCC2)C1=O)OCCOc1ccc(Cl)cc1Cl returned Kir21 inh -2.1, KCNK9 inh inactive, KCNQ1 pot inactive, hERG rescue -9, KCNK3 inh inactive and KCNQ1 block inactive.
For COc1ccc(-c2nc(-c3ccc4c(c3)OCO4)[nH]c2-c2ccc(OC)cc2)cc1 the results were Kir21 inh 0.68, KCNK9 inh -9.2*, KCNQ1 pot inactive, hERG rescue -5, KCNK3 inh inactive, KCNQ1 block inactive, KCNK9 block conf 65%*, Kir21 sel inactive and KCNK9 uninduced inactive.
For Cc1cc(C)c(O)c(-c2n[nH]c3c2C(c2cccc(O)c2)N(Cc2ccco2)C3=O)c1 (stereo not given) the results were Kir21 inh 1.4, KCNK9 inh -11*, KCNQ1 pot inactive, hERG rescue -9, KCNK3 inh inactive, KCNQ1 block inactive, KCNK9 block conf 58%*, Kir21 sel inactive and KCNK9 uninduced 41%*.
For O=C(Nn1c(SCc2ccc(F)cc2)nc2ccsc2c1=O)c1ccccc1 the results were Kir21 inh -0.99, KCNK9 inh -11*, KCNQ1 pot inactive, hERG rescue -11, KCNK3 inh inactive, KCNQ1 block inactive, KCNK9 block conf 74%*, Kir21 sel inactive and KCNK9 uninduced 46%*.
Cn1c(C2=C(O)CN(c3ccccc3)C2=N)nc2ccccc21 was read as Kir21 inh -0.79, KCNK9 inh inactive, KCNQ1 pot inactive, hERG rescue -16, KCNK3 inh inactive and KCNQ1 block inactive.
Cc1cc(C)c2c3c(c(-c4ccccc4)n2n1)c(=O)n(C)c(=O)n3C was read as KCNK3 inh inactive.
For O=C(Nc1cccnc1)c1ccc2ccccc2c1O the results were Kir21 inh 0.02, KCNK9 inh inactive, KCNQ1 pot inactive, hERG rescue -7, KCNK3 inh inactive and KCNQ1 block inactive.
For Cc1ccc(C(=O)NC(Cc2cccc(C(F)(F)F)c2)C(=O)O)cc1 (stereo not given) the results were KCNK3 inh inactive.
For CCOC(=O)c1ccc(N=c2sc(C(=O)OC)cc(=O)n2Cc2ccco2)cc1 the results were Kir21 inh 0.88, KCNK9 inh inactive, KCNQ1 pot inactive, hERG rescue -7, KCNK3 inh inactive, KCNQ1 block inactive, KCNK9 block conf inactive, Kir21 sel inactive and KCNK9 uninduced 38%*.
Cc1cccc2sc(NNC(=O)c3ccc(S(=O)(=O)N4CCc5ccccc5C4)cc3)nc12 was read as Kir21 inh 0.03, KCNK9 inh inactive, KCNQ1 pot inactive, hERG rescue -4, KCNK3 inh inactive, KCNQ1 block inactive, KCNK9 block conf inactive, Kir21 sel inactive and KCNK9 uninduced inactive.
O=C(O)C(Cc1ccccc1)N1C(=O)/C(=C/c2ccccc2)SC1=S (stereo not given) was read as Kir21 inh -1.7, KCNK9 inh inactive, KCNQ1 pot inactive, hERG rescue -7, KCNK3 inh inactive, KCNQ1 block inactive, KCNK9 block conf inactive, Kir21 sel inactive and KCNK9 uninduced inactive.
